# Test results published in PubChem BioAssay AID493176 (Broad Institute, 2011).
# Results filed as inconclusive are left out. Calls of active or inactive are those of the source.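 Rule for the calls: active = every replicate test active, with falling luminescence and half-maximal potency within ten times the top tested dose; inconclusive = tests disagree, or partial flat loss or unreliable fit; inactive = all tests inactive, flat or rising signal or weak potency.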
# System: not listed separately
# Test: viability loss in HMLE_shECad cells – cell-based, CellTiter-Glo luminescence, dry powder, set 3, dose response (AID 493176)
# Conditions: HMLE_shECad viability, CellTiter-Glo luminescence, 72 h; at 19.5 µM (top of the series)
# In short: (§1)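 Material: E-cadherin-knockdown HMLE cells (HMLE_shECad), CSC-like; Amount: 2000 cells per well; Buffer or medium: CSC medium without serum; Compound: pin-transferred compounds; Incubation: ≥4 h settling, then ~70-74 h compound treatment at 37 °C; Signal: CellTiter-Glo luminescence, reagent diluted 1:3 in PBS; Measure: viability from luminescence.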
row,Structure (SMILES),"activity change, negative = inhibition"
1,O=C(c1ccccc1)c1coc2ccc(O)c(Br)c12,1.46% (inactive)

# System: HMLE_shECad viability, CellTiter-Glo luminescence, 72 h
# Test: as above
# Conditions: not given
# In short: as §1
row,Structure (SMILES),AC50 [µM]
1,Cc1ccc2nc(NC(=O)c3cccc(-c4cc5ccccc5oc4=O)c3)sc2c1,5.37
2,O=C(COc1ccc(Cl)cc1Cl)N/N=C/c1ccc[nH]1,5.91
3,Cc1onc(-c2ccccc2)c1C(=O)Nc1sc2c(c1C#N)CCC(C)C2 (stereo unspecified),7.81
4,CCN1C(=O)/C(=C\N2CCN(c3cccc(Cl)c3)CC2)SC1=S,4.92
5,CC(=O)c1cccc(NS(=O)(=O)c2cc(-c3cnc(C4CC4)o3)ccc2C)c1,1.02
6,Nc1cc(Cl)ccc1Oc1ccc2ccccc2c1,10.5
7,CCCCCCc1cc2cc(S(=O)(=O)c3ccc(Cl)cc3)c(=O)oc2cc1O,2.2
8,Cc1cc(C)nc(NC(=O)/C=C/c2cccs2)c1,5.95
9,O=C(Nc1ccccc1N1CCCC1)c1cccc(-c2cc3ccccc3oc2=O)c1,10
10,CC(C)c1ccc(/C=C/C(=O)NC2=NCCS2)cc1,7.96
11,CC(C)CC(=O)NC(NC(=S)Nc1sc2c(c1C#N)CCCC2)C(Cl)(Cl)Cl (stereo unspecified),0.619
12,CN(c1ccccc1)S(=O)(=O)c1ccc(-c2ccccc2)cc1,12.7
13,C/C(=N\NC(=O)c1cc(-c2cccc([N+](=O)[O-])c2)n[nH]1)c1ccccc1O,8.72
14,Cc1csc(NC(=O)c2ccc(COc3ccccc3)o2)n1,12.3
15,CC(C)(C)c1ccc2c(c1)OC(C(=O)NN=Cc1ccc[nH]1)CO2 (mixture of isomers),2.21
